Ten compounds from ChEMBL document CHEMBL4024715, “An in vitro and in vivo evaluation of new potential trans-sialidase inhibitors of Trypanosoma cruzi predicted by a computational drug repositioning method” (Eur J Med Chem, 2017) can be followed below.

Data set [1] relates to Trypanosoma cruzi. Nature of the data set: Trypanocidal activity against bloodstream form of Trypanosoma cruzi NINOA infected in NIH mouse assessed as reduction in parasitemia at 100 mg/kg, po measured at 2 to 4 hrs post dose by microscopic method. Format: functional, organism-based. Put shortly: (§1)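 Groups of five female NIH mice (20-25 g) infected intraperitoneally with 2×10^5 bloodstream trypomastigotes. At peak parasitemia (days 19-24), compounds suspended in 4% gum arabic were given orally, 100 mg/kg total dose. Vehicle-only controls. Tail blood examined microscopically at 2, 4 and 6 h after dosing. Parasitemia reduction scored against trypomastigote counts at each interval.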

In data set [2] the target is T1, Trans-sialidase (Trypanosoma cruzi) (UniProt Q26964).
T1 sequence (whole entry): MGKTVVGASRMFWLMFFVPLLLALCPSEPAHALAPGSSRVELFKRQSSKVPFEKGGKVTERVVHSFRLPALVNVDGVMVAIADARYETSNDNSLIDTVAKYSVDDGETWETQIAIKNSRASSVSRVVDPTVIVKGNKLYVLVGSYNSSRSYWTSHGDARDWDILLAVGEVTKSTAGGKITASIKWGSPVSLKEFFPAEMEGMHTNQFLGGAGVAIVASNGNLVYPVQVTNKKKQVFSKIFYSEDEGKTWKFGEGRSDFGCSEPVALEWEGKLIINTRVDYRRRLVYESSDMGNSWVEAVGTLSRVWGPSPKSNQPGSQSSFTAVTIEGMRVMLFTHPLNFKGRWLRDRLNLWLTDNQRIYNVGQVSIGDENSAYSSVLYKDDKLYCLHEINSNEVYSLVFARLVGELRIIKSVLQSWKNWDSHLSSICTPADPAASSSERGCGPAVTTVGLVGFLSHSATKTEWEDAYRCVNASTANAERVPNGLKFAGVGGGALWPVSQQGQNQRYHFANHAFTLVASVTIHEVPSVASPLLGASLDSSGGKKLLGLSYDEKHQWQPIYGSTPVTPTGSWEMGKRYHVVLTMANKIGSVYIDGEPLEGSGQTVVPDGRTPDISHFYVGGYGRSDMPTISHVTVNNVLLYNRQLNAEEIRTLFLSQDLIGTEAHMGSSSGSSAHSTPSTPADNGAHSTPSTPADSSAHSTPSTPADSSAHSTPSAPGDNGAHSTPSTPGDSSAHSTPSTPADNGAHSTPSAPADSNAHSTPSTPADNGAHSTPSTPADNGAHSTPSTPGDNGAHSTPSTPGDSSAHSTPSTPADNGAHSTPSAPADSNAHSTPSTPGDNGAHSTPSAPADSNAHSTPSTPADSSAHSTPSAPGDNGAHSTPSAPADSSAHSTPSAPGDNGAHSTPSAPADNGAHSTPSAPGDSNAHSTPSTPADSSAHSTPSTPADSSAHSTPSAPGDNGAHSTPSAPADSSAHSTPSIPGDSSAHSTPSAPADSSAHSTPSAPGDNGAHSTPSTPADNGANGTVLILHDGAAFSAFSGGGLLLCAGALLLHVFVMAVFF
Briefly: Inhibition of Trypanosoma cruzi trans-sialidase at 1 mM using N-acetyllactosamine as substrate in presence of 3'-sialyllactose measured after 15 mins by HPAEC-PAD relative to control. Put shortly: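 Purified T. cruzi Ts (300 ng) incubated 15 min at room temperature in 20 mM Tris-HCl pH 7, 30 mM NaCl with 1 mM 3'-sialyllactose donor, 1 mM N-acetyllactosamine acceptor and 1 mM inhibitor. Water-insoluble compounds added from 10 mM DMSO stock; DMSO-only control. Samples diluted 12-fold and analysed by HPAEC-PAD. Inhibition from 3'-sialyl-N-acetyllactosamine relative to total sialylated products, with vs without compound.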

The subject of data set [3] is Trypanosoma cruzi. Nature of the data set: Trypanocidal activity against bloodstream form of Trypanosoma cruzi NINOA infected in NIH mouse assessed as reduction in parasitemia at 100 mg/kg, po measured at 6 hrs post dose by microscopic method. Format: functional, organism-based. Put shortly: as §1
Data set [4] deals with Trypanosoma cruzi. Nature of the data set: Trypanocidal activity against trypomastigote stage of Trypanosoma cruzi INC-5 infected in NIH mouse blood assessed as parasite lysis at 50 ug/ml after 24 hrs by optical microscopic method relative to control. Format: functional. In a few lines: (§2)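 Blood from infected NIH mice was taken by cardiac puncture at peak infection and adjusted to 1×10^6 trypomastigotes/mL. Compounds came from 10 mg/mL DMSO stocks diluted in water; final DMSO below 1%. Incubation was 24 h at 4 °C. Controls were DMSO/H₂O 1:99, untreated blood and reference drug. Trypomastigotes in 5 µL blood were counted by the Brener method at 40×. Percent lysis was taken versus the negative control, with three runs per strain.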

Data set [5] has as its system Trypanosoma cruzi. Nature of the data set: Trypanocidal activity against trypomastigote stage of Trypanosoma cruzi NINOA infected in NIH mouse blood after 24 hrs by optical microscopic method.
In data set [6] the test system is Trypanosoma cruzi. Briefly: Trypanocidal activity against bloodstream form of Trypanosoma cruzi NINOA infected in NIH mouse assessed as reduction in parasitemia at 100 mg/kg, po measured up to 6 hrs post dose by microscopic method. Format: functional, organism-based. Put shortly: as §1
The subject of data set [7] is Trypanosoma cruzi. Briefly: Trypanocidal activity against bloodstream form of Trypanosoma cruzi INC-5 infected in NIH mouse assessed as reduction in parasitemia at 100 mg/kg, po measured up to 6 hrs post dose by microscopic method. Format: functional, organism-based. In a few lines:
as §1

Data set [8] relates to Trypanosoma cruzi. Briefly: Trypanocidal activity against trypomastigote stage of Trypanosoma cruzi INC-5 infected in NIH mouse blood after 24 hrs by optical microscopic method. Format: functional. To be noted: INC-5, Blood.
The subject of data set [9] is Trypanosoma cruzi. Briefly: Trypanocidal activity against trypomastigote stage of Trypanosoma cruzi NINOA infected in NIH mouse blood assessed as parasite lysis at 50 ug/ml after 24 hrs by optical microscopic method relative to control. Format: functional. Put shortly:
as §2

Data set [10] deals with Trypanosoma cruzi. Nature of the data set: Trypanocidal activity against bloodstream form of Trypanosoma cruzi INC-5 infected in NIH mouse assessed as reduction in parasitemia at 100 mg/kg, po measured at 2 to 4 hrs post dose by microscopic method. Format: functional, organism-based. Put shortly: as §1
The subject of data set [11] is Trypanosoma cruzi. Briefly: Trypanocidal activity against bloodstream form of Trypanosoma cruzi INC-5 infected in NIH mouse assessed as reduction in parasitemia at 100 mg/kg, po measured at 6 hrs post dose by microscopic method. Format: functional, organism-based. In a few lines: as §1
Data set [12] in a line: Solubility of the compound in water. Format: physicochemical. To be noted: buffer.
The subject of data set [13] is Trypanosoma cruzi. Nature of the data set: Trypanocidal activity against bloodstream form of Trypanosoma cruzi NINOA infected in NIH mouse assessed as reduction in parasitemia at 100 mg/kg, po measured at 4 hrs post dose by microscopic method relative to control. Format: functional. More on the design: scale not given: the % may be the effect or the level left. Put shortly:
as §1

Broadly, the inhibition is how much of the control response was suppressed. One may read the LC50 as the concentration lethal to half of the exposed cells or organisms.

In brackets after ≈: the same amount, converted by molar mass. Activity calls are given as the source filed them. The calls are words filed in the database; no cut-off is given here.

Turning to `NC(=O)c1cc[n+](CC2=C(C(=O)[O-])N3C(=O)[C@@H](NC(=O)[C@@H](c4ccccc4)S(=O)(=O)O)[C@H]3SC2)cc1`, the outcome in the data set with Trypanosoma cruzi [1] was Active. Besides, the inhibition entry in data set [2] was “inactive”. Also, the result in the data set on Trypanosoma cruzi [3] was inactive.
Turning to `O=C(Cn1ccnc1[N+](=O)[O-])NCc1ccccc1` [BENZNIDAZOLE], the values for the Activity with Trypanosoma cruzi [4] and in the data set on Trypanosoma cruzi [9] were 56% and 69%, respectively. Moreover, the LC50 in the data set on Trypanosoma cruzi [5] amounted to 46.6 µg/mL (≈ 179 µM); in the data set on Trypanosoma cruzi [8], 40.6 µg/mL (≈ 156 µM). In addition, the outcome with Trypanosoma cruzi [6] and in the data set with Trypanosoma cruzi [7] was Active.
In the case of `CCN1CCN(C(=O)N[C@@H](C(=O)N[C@@H]2C(=O)N3C(C(=O)[O-])=C(CSc4nnnn4C)CS[C@H]23)c2ccc(O)cc2)C(=O)C1=O.[Na+]` [CEFOPERAZONE SODIUM], the result with Trypanosoma cruzi [1] and in the data set with Trypanosoma cruzi [10] was Active. The Activity worked out at 71% in the data set with Trypanosoma cruzi [4] and 64% with Trypanosoma cruzi [9]. Also, the LC50 with Trypanosoma cruzi [5] came out at 25.8 µg/mL; in the data set on Trypanosoma cruzi [8], 23 µg/mL. For the same compound, in [2], the inhibition was 10.1%. The outcome with Trypanosoma cruzi [3] and in the data set on Trypanosoma cruzi [11] was inactive.
As for `NC(=O)c1cc[n+](CC2=C(C(=O)[O-])N3C(=O)[C@@H](NC(=O)[C@@H](c4ccccc4)S(=O)(=O)[O-])[C@H]3SC2)cc1.[Na+]` [CEFSULODIN SODIUM], the Activity came out at 14% in the data set with Trypanosoma cruzi [4] and 87% in the data set with Trypanosoma cruzi [9]. In the data set on Trypanosoma cruzi [5], the LC50 worked out at 16.6 µg/mL.
With `COc1cc2nc(N3CCN(C(=O)C4COc5ccccc5O4)CC3)nc(N)c2cc1OC.CS(=O)(=O)O` (stereo not given) [DOXAZOSIN MESYLATE], the Activity in the data set on Trypanosoma cruzi [4] was found to be 89%; with Trypanosoma cruzi [9] it was 97%. The solubility result in data set [12] is given as “Insoluble”. The LC50 in the data set on Trypanosoma cruzi [5] turned out to be 12.9 µg/mL; in the data set on Trypanosoma cruzi [8] it was 14.7 µg/mL. Also, the inhibition in [2] is 5.3%.
As for `COC(=O)Nc1nc2cc(C(=O)c3ccc(F)cc3)ccc2[nH]1` [FLUBENDAZOLE], the Activity with Trypanosoma cruzi [4] is recorded as 42%; in the data set with Trypanosoma cruzi [9], 41%. In addition, the solubility result in [12] is “Insoluble”. Besides, in data set [2], the inhibition result was “inactive”.
`O=C(O)C(O)C(O)C(=O)O.O=C(c1ccc(F)cc1)C1CCN(CCn2c(=O)[nH]c3ccccc3c2=O)CC1` [KETANSERIN TARTRATE]: the Activity with Trypanosoma cruzi [4] was determined as 73%; in the data set on Trypanosoma cruzi [9], 89%. Moreover, the LC50 came to 13.6 µg/mL in the data set on Trypanosoma cruzi [5] and 18.4 µg/mL with Trypanosoma cruzi [8].
For `CC1CS(=O)(=O)CCN1/N=C/c1ccc([N+](=O)[O-])o1` (stereo not given) [NIFURTIMOX], the Activity in the data set on Trypanosoma cruzi [4] is listed as 51%; in the data set with Trypanosoma cruzi [9], 66%.
In the case of `O=C(O)c1cc(/N=N/c2ccc(S(=O)(=O)Nc3ccccn3)cc2)ccc1O` [SULFASALAZINE], the outcome in the data set on Trypanosoma cruzi [1] was Active. Also, the Activity in the data set with Trypanosoma cruzi [4] is listed as 10%; in the data set with Trypanosoma cruzi [13], 60%; with Trypanosoma cruzi [9] it was 92%. Besides, the solubility entry in data set [12] is listed as “Insoluble”. Moreover, the LC50 in the data set on Trypanosoma cruzi [5] was 19.3 µg/mL (≈ 48.4 µM). In [2], the inhibition stood at 37.6%. Besides, the outcome with Trypanosoma cruzi [3] was inactive.
On to `CC(C)(C)c1ccc(C(O)CCCN2CCC(C(O)(c3ccccc3)c3ccccc3)CC2)cc1` (stereo not given) [TERFENADINE], for which the outcome with Trypanosoma cruzi [1] and in the data set with Trypanosoma cruzi [10] was Active. Also, the Activity in the data set on Trypanosoma cruzi [4] and in the data set on Trypanosoma cruzi [9] was 100% in each case. For the same compound, the solubility result in [12] is reported as “Insoluble”. Moreover, the LC50 in the data set on Trypanosoma cruzi [5] was 16.3 µg/mL (≈ 34.6 µM); with Trypanosoma cruzi [8] it was 4.5 µg/mL (≈ 9.54 µM). Moreover, the inhibition in data set [2] stood at 8.2%. The outcome with Trypanosoma cruzi [3] and in the data set on Trypanosoma cruzi [11] was inactive.
